Laboratory results as given in ChEMBL document CHEMBL1773023, “Potent and selective phosphopeptide mimetic prodrugs targeted to the Src homology 2 (SH2) domain of signal transducer and activator of transcription 3” (J Med Chem, 2011).
Calls of active or inactive are those of the source. No cut-off for these calls is given here.

Key:
[1] = biological target: Baculoviral IAP repeat-containing protein 5 (Homo sapiens) (UniProt O15392); assay: Inhibition of survivin in human HCC-827 cells at 5 uM after up to 48 hrs by Western blotting; format: cell-based
[2] = biological target: Baculoviral IAP repeat-containing protein 5 (Homo sapiens) (UniProt O15392); assay: Inhibition of survivin in human MDA-MB-468 cells at 5 uM after up to 48 hrs by Western blotting; format: cell-based
[3] = biological target: T1, Signal transducer and activator of transcription 3 (Homo sapiens, UniProt P40763); assay: Inhibition of IL6-induced SH2 domain of Stat3 phosphorylation at Tyr705 in human A375 cells up to 10 uM treated 1.5 hrs before IL6 challenge measured after 30 mins by Western blotting; format: cell-based; details: A-375
In short: (§1)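 Hey, MeWo and A375 cells (3×10^5/well, RPMI1640, overnight, fresh medium) given increasing prodrug concentrations for 2 h, with IL-6 10 ng/mL during the final 30 min; pStat3 and total Stat3 by Western blot.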

[4] = biological target: T1, Signal transducer and activator of transcription 3; assay: Inhibition of IL6-induced SH2 domain of Stat3 phosphorylation at Tyr705 in human HEY cells up to 10 uM treated 1.5 hrs before IL6 challenge measured after 30 mins by Western blotting; format: cell-based; in short: as §1
[5] = biological target: T1, Signal transducer and activator of transcription 3; assay: Inhibition of SH2 domain of Stat3 constitutive phosphorylation at Tyr705 in human MDA-MB-468 cells at 0.1 uM after 2 hrs by Western blotting; format: cell-based
In short: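 MDA-MB-468 cells (4×10^5/well, DMEM 10% FCS, overnight) given prodrug from freshly made 10 mM DMSO stock for 2 h. Lysates in Hepes pH 7.4 Triton buffer with phosphatase/protease inhibitors; 12 μg protein on 8% SDS-PAGE, PVDF, probed for pStat3 Y705 by ECL, then stripped and reprobed for total Stat3.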

[6] = biological target: T2, Signal transducer and activator of transcription 5A (Homo sapiens) (UniProt P42229); assay: Inhibition of EGF-induced SH2 domain of Stat5 phosphorylation at Tyr694 in human MDA-MB-468 cells at 5 uM treated 1.5 hrs before EGF challenge measured after 30 mins by Western blotting; format: cell-based
T2 sequence (whole entry): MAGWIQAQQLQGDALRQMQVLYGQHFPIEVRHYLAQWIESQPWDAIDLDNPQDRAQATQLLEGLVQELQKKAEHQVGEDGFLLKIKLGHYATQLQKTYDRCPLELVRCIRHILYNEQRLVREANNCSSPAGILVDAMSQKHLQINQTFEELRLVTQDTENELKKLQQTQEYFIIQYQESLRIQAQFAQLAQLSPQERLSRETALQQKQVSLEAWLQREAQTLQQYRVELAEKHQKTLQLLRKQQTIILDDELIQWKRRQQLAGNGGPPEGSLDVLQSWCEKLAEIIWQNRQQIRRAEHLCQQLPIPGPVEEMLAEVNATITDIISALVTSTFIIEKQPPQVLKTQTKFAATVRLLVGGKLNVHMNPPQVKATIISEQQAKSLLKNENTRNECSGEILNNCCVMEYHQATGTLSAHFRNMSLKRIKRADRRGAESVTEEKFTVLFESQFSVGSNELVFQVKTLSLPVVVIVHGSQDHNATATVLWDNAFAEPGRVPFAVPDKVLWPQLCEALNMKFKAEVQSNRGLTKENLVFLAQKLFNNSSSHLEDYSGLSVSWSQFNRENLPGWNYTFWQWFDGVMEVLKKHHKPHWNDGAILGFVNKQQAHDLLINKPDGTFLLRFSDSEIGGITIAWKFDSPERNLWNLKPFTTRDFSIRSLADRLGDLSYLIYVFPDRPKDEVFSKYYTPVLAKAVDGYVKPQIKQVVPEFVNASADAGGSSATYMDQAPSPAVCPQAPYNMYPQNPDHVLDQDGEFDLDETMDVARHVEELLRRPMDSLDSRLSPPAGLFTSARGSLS
In short: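 MDA-MB-468 cells pretreated 1.5 h with prodrug (5 μM), then EGF 100 ng/mL for 30 min; lysates split onto three PVDF blots probed for phospho/total Stat3, pSer473/total Akt, and phospho/total Stat5.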

[7] = biological target: T3, Signal transducer and activator of transcription 1-alpha/beta (Homo sapiens) (UniProt P42224); assay: Inhibition of IFN-gamma-induced Stat1 phosphorylation at Tyr701 in human MDA-MB-468 cells at 5 uM treated 1.5 hrs before IFN-gamma challenge measured after 30 mins by Western blotting; format: cell-based
T3 sequence (whole entry): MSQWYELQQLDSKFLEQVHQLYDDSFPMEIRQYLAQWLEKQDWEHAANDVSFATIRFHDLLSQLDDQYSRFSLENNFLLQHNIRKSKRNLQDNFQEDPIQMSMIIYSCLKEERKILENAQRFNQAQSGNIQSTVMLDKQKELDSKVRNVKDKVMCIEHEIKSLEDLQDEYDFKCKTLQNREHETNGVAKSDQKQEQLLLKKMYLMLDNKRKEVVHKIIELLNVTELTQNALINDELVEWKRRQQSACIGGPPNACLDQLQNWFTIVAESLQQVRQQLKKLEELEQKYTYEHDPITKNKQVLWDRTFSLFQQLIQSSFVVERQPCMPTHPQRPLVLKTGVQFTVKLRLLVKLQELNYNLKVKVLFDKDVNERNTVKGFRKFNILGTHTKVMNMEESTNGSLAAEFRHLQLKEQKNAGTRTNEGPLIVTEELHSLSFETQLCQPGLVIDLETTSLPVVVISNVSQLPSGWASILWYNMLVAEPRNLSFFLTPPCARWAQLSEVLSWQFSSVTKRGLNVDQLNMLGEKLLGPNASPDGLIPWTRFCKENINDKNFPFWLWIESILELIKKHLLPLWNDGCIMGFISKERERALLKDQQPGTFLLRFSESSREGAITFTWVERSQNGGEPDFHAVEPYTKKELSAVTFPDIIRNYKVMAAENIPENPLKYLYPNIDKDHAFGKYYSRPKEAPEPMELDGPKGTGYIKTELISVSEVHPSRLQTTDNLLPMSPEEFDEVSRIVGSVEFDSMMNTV
In short: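 MDA-MB-468 cells exposed to rising prodrug concentrations for 1.5 h, then interferon γ 25 ng/mL for 30 min; Western blot for pTyr701 and total Stat1.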

[8] = biological target: MAP kinase p38 (Homo sapiens) (UniProt O15264+Q15759+Q16539+P53778); assay: Inhibition of p38 MAPK phosphorylation in human HCC-827 cells at 5 uM after up to 24 hrs by Western blotting; format: cell-based
[9] = biological target: T1, Signal transducer and activator of transcription 3; assay: Inhibition of SH2 domain of Stat3 phosphorylation at Tyr705 in human HCC-827 cells at 5 uM after 4 hrs by Western blotting; format: cell-based
In short: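 HCC-827 NSCLC cells treated with 5 μM prodrug and sampled over a time course from 10 min to 24 h; pStat3 by Western blot.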

MCF7 = assay: Cytotoxicity against human MCF7 cells after 72 hrs by SRB assay; format: functional, cell-based; details: MCF7, 72 h
In short: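 Cancer cell lines (MCF-7, SKOV3-ip, HCC-827) dosed daily with prodrug for three days; viability by SRB assay.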

A-375 = assay: Cytotoxicity against human A375 cells assessed as cell growth inhibition at 5 to 10 uM after 72 hrs by MTT assay; format: functional
In short: (§2)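 Cell lines with constitutive Stat3 phosphorylation (melanoma, NSCLC) exposed to prodrug at 5–10 μM. Percent growth inhibition recorded.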

[10] = Cytotoxicity against human H1299 cells assessed as cell growth inhibition at 5 to 10 uM after 72 hrs by MTT assay; format: functional, NCI-H1299; in short: as §2

T1 sequence (P40763 whole entry, the tested form may be a part): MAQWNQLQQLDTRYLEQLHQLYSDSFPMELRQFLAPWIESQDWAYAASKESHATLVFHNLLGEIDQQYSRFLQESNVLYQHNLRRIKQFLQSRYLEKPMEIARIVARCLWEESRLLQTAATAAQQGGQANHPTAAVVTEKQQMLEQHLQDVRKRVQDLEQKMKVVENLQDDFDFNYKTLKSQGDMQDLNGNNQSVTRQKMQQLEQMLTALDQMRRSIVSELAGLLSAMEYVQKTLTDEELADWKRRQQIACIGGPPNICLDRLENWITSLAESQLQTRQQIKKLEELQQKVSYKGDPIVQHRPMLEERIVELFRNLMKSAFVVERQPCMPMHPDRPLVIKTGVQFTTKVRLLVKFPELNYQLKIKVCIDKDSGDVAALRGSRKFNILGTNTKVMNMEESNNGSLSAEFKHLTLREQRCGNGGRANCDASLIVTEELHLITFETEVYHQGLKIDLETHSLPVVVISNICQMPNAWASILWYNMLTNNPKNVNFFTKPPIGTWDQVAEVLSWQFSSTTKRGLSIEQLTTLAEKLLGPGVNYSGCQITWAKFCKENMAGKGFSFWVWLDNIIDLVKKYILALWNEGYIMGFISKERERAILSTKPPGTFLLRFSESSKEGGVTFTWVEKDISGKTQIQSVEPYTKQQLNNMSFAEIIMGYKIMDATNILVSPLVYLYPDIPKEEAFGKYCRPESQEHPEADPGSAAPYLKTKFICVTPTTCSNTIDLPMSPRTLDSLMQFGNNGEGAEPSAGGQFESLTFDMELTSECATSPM
Baculoviral IAP repeat-containing protein 5 (Homo sapiens), sequence (O15392 whole entry, the tested form may be a part): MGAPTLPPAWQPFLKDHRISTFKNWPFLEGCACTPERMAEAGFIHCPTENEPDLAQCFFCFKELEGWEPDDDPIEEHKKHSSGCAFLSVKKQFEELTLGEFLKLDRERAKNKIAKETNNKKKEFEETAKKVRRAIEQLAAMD

**Q.** Which inhibition [1] does the source give for `C/C(=C\C(=O)N[C@H]1CCc2cccc3c2N(C1=O)[C@H](C(=O)N[C@H](C)CCC(N)=O)C3)c1ccc(C(F)(F)P(=O)(OCOC(=O)C(C)(C)C)OCOC(=O)C(C)(C)C)cc1` here?
**A.** Its inhibition is “Active”.

**Q.** And the inhibition [2]?
**A.** The inhibition was “Active”.

**Q.** What about the inhibition [3] of the same compound?
**A.** Its inhibition is “Active”.

**Q.** And the inhibition [4]?
**A.** Its inhibition is “Active”.

**Q.** And the inhibition [5]?
**A.** Its inhibition is “Active”.

**Q.** And the inhibition [6]?
**A.** Its inhibition is “inactive”.

**Q.** What about the inhibition [7] of the same compound?
**A.** The inhibition was “Active”.

**Q.** And the inhibition [8]?
**A.** Its inhibition is “inactive”.

**Q.** What about the inhibition [9] of the same compound?
**A.** Its inhibition is “Active”.

**Q.** And the IC50 (MCF7)?
**A.** The IC50 was greater than 30 µM.

**Q.** And the “growth inhibition (GI)” value (A-375)?
**A.** The value was less than 20%.

**Q.** And the “growth inhibition (GI)” value [10]?
**A.** The value was less than 20%.
